Results on 16 compounds are retold here after PubChem BioAssay.

The source made the active and inactive calls.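 How the source made its calls, unless noted: active means viability at or below 30% in both replicate assays; inconclusive means viability at or below 30% in just one of the two assays; inactive means the rest.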

Assay [1] is described as follows: reducers of endogenous Her2 protein level, primary screen, SKBR3 breast tumor cells, AlphaScreen, ATP viability (AID 461;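 active means Her2 level under about 52% in both replicate screens, with viability over 70% of control, limit read from the data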;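 on Her2 level: lower value means less Her2 protein in the cells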;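 on viability: percent of carrier control wells set as 100% viability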). To be noted: 18-24 h, measured here: SKBR3 viability, ATP luminescence, at 10 µM. In general terms: Alpha assays give light when donor and acceptor beads are brought close together.
Assay [2] has as its target Receptor tyrosine-protein kinase erbB-2 (Homo sapiens) (UniProt P04626). The description is as above. The note with it: 18-24 h, at 10 µM, stronger effect = lower value.
Assay [3] can be described thus: SK-BR-3 cell growth inhibitors, pilot screen, 24 h, human (AID 572;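 active means viability at or below 10% of carrier control in both of two separate runs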;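 further: compound exposure lasted between 18 and 24 h rather than exactly 24 h; 100% = carrier-treated control wells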). To be noted: SK-BR-3 viability, CellTiter-Glo luminescence, at 10 µM, stronger effect = lower value.
Assay [4] in a line: HUVEC growth inhibition – cell-based, human, primary screen (AID 575).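 Further: 100% = median of untreated cell wells with 0.1% DMSO on each plate.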 To be noted: HUVEC proliferation, CellTiter-Glo luminescence, 72 h; at 10 µM; stronger effect = lower value. The gist of the method:
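Timing: 72 h treatment at 37 °C; material: HUVEC primary cells; technique: CellTiter-Glo luminescence measuring cellular ATP; controls: vehicle and MePR control wells; measure: percent of median DMSO-control luminescence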

Assay [5] can be described thus: growth inhibitors of H69AR lung tumor, primary screen, human, duplicate replicates (AID 580;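 active means viability at or under a set limit in both replicates, limit being median viability minus 3 SD, cut at about 48% in these data, passing the limit was not always enough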;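 further: 100% = mean luminescence of untreated wells and 0% = no signal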). To be noted: H69AR lung tumor cells viability, ATP luminescence, 72 h; at 10 µM; stronger effect = lower value.
Assay [6] can be described thus: reversal of MRP1-mediated doxorubicin resistance, pilot screen, H69AR cells, doxorubicin co-treatment (AID 601;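 active means viability loss from added drug above about 55%, and viability with drug at most 40%, in both replicates, limit read from the data, passing the limit was not always enough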). The note with it: CellTiter-Glo, 72 h, at 10 µM; for differential viability (reversal): stronger effect = higher value. A general note: In ATP-based viability assays light output follows the ATP content of the culture.
Assay [7] can be described thus: 384-well plate pilot, post-Golgi transport modulator project, inhibition of yeast transport mutant growth (AID 636; in the data active means inhibition above about 31%). To be noted: absorbance 615 nm, about 18 h, stronger effect = higher value.
Assay [8] in a line: growth suppression of yeast trafficking mutant, preliminary HTS, modulators of trafficking downstream of Golgi apparatus project, 1536-format plate, OD 615 nm (AID 637; in the data active means inhibition above about 30%). The note with it: yeast transport mutant growth, absorbance 615 nm, 18 h; stronger effect = higher value.
The mark [9] stands for this setting: H69AR cells + 2 uM doxorubicin, measured here: viability with 2 uM doxorubicin, stronger effect = lower value.
[10] abbreviates: H69AR cells, compound alone cytotoxicity.

Chain of Receptor tyrosine-protein kinase erbB-2 (Homo sapiens) (P04626 whole entry, looked up): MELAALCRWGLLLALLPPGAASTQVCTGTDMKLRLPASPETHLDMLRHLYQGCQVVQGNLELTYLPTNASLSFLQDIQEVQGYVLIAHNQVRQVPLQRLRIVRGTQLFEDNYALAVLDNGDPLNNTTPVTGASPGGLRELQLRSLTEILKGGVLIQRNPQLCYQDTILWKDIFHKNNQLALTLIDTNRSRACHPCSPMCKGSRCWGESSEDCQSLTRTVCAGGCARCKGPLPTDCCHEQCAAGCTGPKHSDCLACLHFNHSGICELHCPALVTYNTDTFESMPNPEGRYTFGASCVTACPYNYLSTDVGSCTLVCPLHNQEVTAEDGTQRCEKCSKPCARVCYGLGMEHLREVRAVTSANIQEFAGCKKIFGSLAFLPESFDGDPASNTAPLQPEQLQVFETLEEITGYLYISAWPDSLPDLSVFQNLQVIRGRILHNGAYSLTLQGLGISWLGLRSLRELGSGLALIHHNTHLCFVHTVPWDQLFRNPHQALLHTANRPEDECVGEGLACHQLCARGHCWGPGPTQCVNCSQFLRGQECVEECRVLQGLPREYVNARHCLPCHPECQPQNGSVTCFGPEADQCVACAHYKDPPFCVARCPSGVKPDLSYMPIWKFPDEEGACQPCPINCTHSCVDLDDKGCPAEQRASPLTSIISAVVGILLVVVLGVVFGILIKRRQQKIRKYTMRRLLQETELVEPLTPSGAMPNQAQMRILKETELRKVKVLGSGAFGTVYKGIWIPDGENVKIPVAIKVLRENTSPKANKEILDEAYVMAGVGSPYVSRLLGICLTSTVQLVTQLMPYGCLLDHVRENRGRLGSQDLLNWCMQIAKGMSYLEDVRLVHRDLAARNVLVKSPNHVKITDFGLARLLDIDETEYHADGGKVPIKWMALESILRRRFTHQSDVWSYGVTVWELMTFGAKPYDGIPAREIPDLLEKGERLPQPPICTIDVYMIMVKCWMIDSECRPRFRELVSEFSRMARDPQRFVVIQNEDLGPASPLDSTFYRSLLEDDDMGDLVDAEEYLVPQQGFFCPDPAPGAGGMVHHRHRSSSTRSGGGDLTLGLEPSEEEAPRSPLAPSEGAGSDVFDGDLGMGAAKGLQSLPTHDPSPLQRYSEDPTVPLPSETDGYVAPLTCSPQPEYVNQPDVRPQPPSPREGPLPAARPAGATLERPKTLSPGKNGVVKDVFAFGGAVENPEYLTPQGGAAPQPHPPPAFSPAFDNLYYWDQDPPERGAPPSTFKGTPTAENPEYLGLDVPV

In the case of `CCN(CC)S(=O)(=O)c1ccc(NC2CCCc3ccccc32)nc1` (stereo not given), the viability (in general, a read-out of living cells in per cent, often relative to untreated cells) in assay [1] was 71.5%; in assay [3] it was 71.5% (inactive); in assay [4], 88.6% (inactive); in assay [5], 86% (inactive); in assay [6] (setting [9]) it was 85.1%; in assay [6] (setting [10]), 86%. Further, the Her2 level in assay [2] is 77% (inactive). Further, the differential viability (reversal) in assay [6] (H69AR cells + 2 uM doxorubicin) is 0.97% (inactive). Besides, the inhibition (in general, the drop in the measured response relative to a control, in per cent) was -4.46% (inactive) in assay [7] and -3.17% (inactive) in assay [8].
Take `O=c1cc(-c2ccccc2)[nH]c2nc3ccccc3n12`: the viability is 90.5% in assay [1]; 90.5% (inactive) in assay [3]; 35.5% (inactive) in assay [4]; 9.48% (active) in assay [5]; 58.8% in assay [6] (setting [9]); 9.48% in assay [6] (setting [10]). The Her2 level in assay [2] was 60.5% (inactive). Moreover, the differential viability (reversal) in assay [6] (H69AR cells + 2 uM doxorubicin) was -49.3% (inactive). For the same compound, the figures for the inhibition in assay [7] and in assay [8] were -2.76% (inactive) and -2.73% (inactive), respectively.
As for `CCN(CC)CCN1C(=O)C(=O)/C(=C(/O)c2c(C)[nH]c(C(=O)OC)c2C)C1c1ccco1` (stereo not given), the viability in assay [1] was 88%; in assay [3], 88% (inactive); in assay [4], 107% (inactive); in assay [5], 93.4% (inactive); in assay [6] (setting [9]) it was 96.6%; in assay [6] (setting [10]), 93.4%. The Her2 level in assay [2] is 105% (inactive). The differential viability (reversal) in assay [6] (H69AR cells + 2 uM doxorubicin) was -3.21% (inactive). The inhibition was -4.8% (inactive) in assay [7] and -0.16% (inactive) in assay [8].
`Cc1ccc(-n2nnnc2SCC(=O)c2cc(C)n(-c3cc(C)on3)c2C)cc1`: the viability in assay [1] is 91%; in assay [3] it was 91% (inactive); in assay [4], 88.5% (inactive); in assay [5], 65.4% (inactive); in assay [6] (setting [9]), 93.6%; in assay [6] (setting [10]), 65.4%. Also, in assay [2], the Her2 level is 83% (inactive). For the same compound, in assay [6] (H69AR cells + 2 uM doxorubicin), the differential viability (reversal) was -28.2% (inactive). Besides, the values for the inhibition in assay [7] and in assay [8] were -2.86% (inactive) and 1.11% (inactive), respectively.
As for `Cc1nn(C)c(C)c1S(=O)(=O)N1CCCC(C(=O)N2CCN(c3ccc(Cl)cc3)CC2)C1` (stereo not given), the viability is 102% in assay [1]; 102% (inactive) in assay [3]; 87.7% (inactive) in assay [4]; 88.3% (inactive) in assay [5]; 69% in assay [6] (setting [9]); 88.3% in assay [6] (setting [10]). Moreover, the Her2 level in assay [2] is 70% (inactive). Also, the differential viability (reversal) in assay [6] (H69AR cells + 2 uM doxorubicin) is 19.3% (inactive). For the same compound, the inhibition in assay [7] is -2.43% (inactive); in assay [8] it was 3.49% (inactive).
As to `COc1ccc(C(=O)Nc2cccc(C)c2)cc1S(=O)(=O)N1CCOCC1`, the viability in assay [1] was 100%; in assay [3], 100% (inactive); in assay [4] it was 108% (inactive); in assay [5], 93.2% (inactive); in assay [6] (setting [9]), 85.5%; in assay [6] (setting [10]), 93.2%. In assay [2], the Her2 level was 83% (inactive). The differential viability (reversal) in assay [6] (H69AR cells + 2 uM doxorubicin) was 7.64% (inactive). The figures for the inhibition in assay [7] and in assay [8] were -5% (inactive) and -5.71% (inactive), respectively.
On to `Nc1nnnn1/N=C/c1ccccn1`, for which the viability is 69% in assay [1]; 69% (inactive) in assay [3]; 114% (inactive) in assay [4]; 97.2% (inactive) in assay [5]; 86.2% in assay [6] (setting [9]); 97.2% in assay [6] (setting [10]). Further, the Her2 level in assay [2] is 108% (inactive). The differential viability (reversal) in assay [6] (H69AR cells + 2 uM doxorubicin) was 11% (inactive). The inhibition was -4.73% (inactive) in assay [7] and 24% (inactive) in assay [8].
On to `CCOC(=O)c1cc(CC)sc1NC(=O)CCC(=O)O`, for which the viability is 121% in assay [1]; 121% (inactive) in assay [3]; 96% (inactive) in assay [4]; 93.8% (inactive) in assay [5]; 91.6% in assay [6] (setting [9]); 93.8% in assay [6] (setting [10]). Besides, the Her2 level in assay [2] was 93% (inactive). In assay [6] (H69AR cells + 2 uM doxorubicin), the differential viability (reversal) is 2.2% (inactive). The inhibition was -6.13% (inactive) in assay [7] and 0.32% (inactive) in assay [8].
In the case of `COc1cccc(NC(=O)N2CCCC2C(=O)NC(C)C)c1` (stereo not given), the viability in assay [1] was 112%; in assay [3] it was 112% (inactive); in assay [4] it was 82.6% (inactive); in assay [5] it was 99.1% (inactive); in assay [6] (setting [9]) it was 87.8%; in assay [6] (setting [10]) it was 99.1%. Moreover, in assay [2], the Her2 level is 78% (inactive). In addition, the differential viability (reversal) in assay [6] (H69AR cells + 2 uM doxorubicin) is 11.2% (inactive). Further, the inhibition in assay [7] was -5.07% (inactive); in assay [8], 9.51% (inactive).
With `Cc1ccc(CSC2=NCCN2C(=O)c2ccco2)cc1`, the viability in assay [1] is 95.5%; in assay [3] it was 95.5% (inactive); in assay [4], 92.8% (inactive); in assay [5], 84.3% (inactive); in assay [6] (setting [9]), 81.5%; in assay [6] (setting [10]) it was 84.3%. Besides, the Her2 level in assay [2] is 98% (inactive). The differential viability (reversal) in assay [6] (H69AR cells + 2 uM doxorubicin) was 2.8% (inactive). Besides, the inhibition in assay [7] was -3.85% (inactive); in assay [8], 3.83% (inactive).
Regarding `O=C(c1ccccc1Oc1nnnn1-c1ccccc1)N1CCOCC1`, the viability is 89.5% in assay [1]; 89.5% (inactive) in assay [3]; 67.6% (inactive) in assay [4]; 79.6% (inactive) in assay [5]; 71.9% in assay [6] (setting [9]); 79.6% in assay [6] (setting [10]). Further, the Her2 level in assay [2] was 84% (inactive). The differential viability (reversal) in assay [6] (H69AR cells + 2 uM doxorubicin) is 7.74% (inactive). In addition, the figures for the inhibition in assay [7] and in assay [8] were -2.31% (inactive) and -5.67% (inactive), respectively.
Regarding `CCC(C)(C)NC(=O)CN(Cc1ccc2c(c1)OCO2)C(=O)CCC(=O)Nc1ccccn1`, the viability in assay [1] is 132%; in assay [3], 132% (inactive); in assay [4], 105% (inactive); in assay [5], 92.5% (inactive); in assay [6] (setting [9]), 90.1%; in assay [6] (setting [10]), 92.5%. In addition, in assay [2], the Her2 level was 118% (inactive). In addition, the differential viability (reversal) in assay [6] (H69AR cells + 2 uM doxorubicin) was 2.38% (inactive). Moreover, the results for the inhibition in assay [7] and in assay [8] were -5.06% (inactive) and -2.3% (inactive), respectively.
As to `COc1ccc(NS(=O)(=O)c2c(C)[nH]c(=O)[nH]c2=O)c(OC)c1`, the viability in assay [1] is 88.5%; in assay [3] it was 88.5% (inactive); in assay [4], 97.9% (inactive); in assay [5], 90.8% (inactive); in assay [6] (setting [9]) it was 89.5%; in assay [6] (setting [10]), 90.8%. In addition, in assay [2], the Her2 level was 91% (inactive). For the same compound, in assay [6] (H69AR cells + 2 uM doxorubicin), the differential viability (reversal) was 1.25% (inactive). In addition, the inhibition in assay [7] is -0.39% (inactive); in assay [8], -4% (inactive).
Take `COc1cc(S(=O)(=O)N2CCC(N3CCCCC3)CC2)ccc1-n1cnnn1`: the viability in assay [1] is 92.5%; in assay [3], 92.5% (inactive); in assay [4] it was 98.3% (inactive); in assay [5] it was 98% (inactive); in assay [6] (setting [9]) it was 89.3%; in assay [6] (setting [10]), 98%. Also, the Her2 level in assay [2] is 108% (inactive). In assay [6] (H69AR cells + 2 uM doxorubicin), the differential viability (reversal) was 8.69% (inactive). The inhibition in assay [7] was -3.78% (inactive); in assay [8], -6.35% (inactive).
In the case of `O=C(CS(=O)CC(=O)Nc1cccc2c1CCCC2)Nc1ccc(F)cc1` (stereo not given), the viability in assay [1] was 114%; in assay [3] it was 114% (inactive); in assay [4] it was 88.3% (inactive); in assay [5], 102% (inactive); in assay [6] (setting [9]) it was 97.8%; in assay [6] (setting [10]) it was 102%. In addition, the Her2 level in assay [2] is 103% (inactive). In assay [6] (H69AR cells + 2 uM doxorubicin), the differential viability (reversal) was 4.67% (inactive). Moreover, the inhibition is -6.93% (inactive) in assay [7] and 4.1% (inactive) in assay [8].
Regarding `COc1cc(NC(=O)c2cc(CC(C)C)on2)c(OC)cc1Cl`, the viability was 92% in assay [1]; 92% (inactive) in assay [3]; 105% (inactive) in assay [4]; 88.9% (inactive) in assay [5]; 92.2% in assay [6] (setting [9]); 88.9% in assay [6] (setting [10]). In addition, the Her2 level in assay [2] was 102% (inactive). Further, the differential viability (reversal) in assay [6] (H69AR cells + 2 uM doxorubicin) was -3.37% (inactive). The inhibition in assay [7] was 1.15% (inactive); in assay [8], -5.33% (inactive).
